Series [1] deals with Klebsiella pneumoniae. The experiment in a line: Antibacterial activity against extended-spectrum beta-lactamase deficient Klebsiella pneumoniae 15-2 after 18 to 24 hrs by two-fold serial dilution method. The series is classed as functional. A digest of the protocol:
(§1)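 Agar two-fold dilution MIC. Compounds were dissolved in 0.1 N NaOH and water, then serially diluted in melted Mueller-Hinton agar, with top concentrations starting at 128. Plates were inoculated at about 10 cfu and incubated at 35 °C for 18–24 h. MIC was taken as the lowest concentration giving 90% inhibition of growth.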

The test system of a further series is Proteus mirabilis. The experiment in a line: Antibacterial activity against Proteus mirabilis 13-1 after 18 to 24 hrs by two-fold serial dilution method. The series is classed as functional. The gist of the method: as §1
The subject of series [2] is Acinetobacter calcoaceticus. The experiment in a line: Antibacterial activity against Acinetobacter calcoaceticus ATCC 19606 after 18 to 24 hrs by two-fold serial dilution method. The series is classed as functional. A digest of the protocol:
as §1

In series [3] the test system is Staphylococcus aureus. The experiment in a line: Antibacterial activity against methicillin-sensitive Staphylococcus aureus ATCC 29213 after 18 to 24 hrs by two-fold serial dilution method. In kind it is functional. A digest of the protocol: (§2)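 Agar two-fold serial dilution in Mueller-Hinton agar. Strains came from the Chinese Center for Disease Control and Prevention. Compounds were dissolved in 0.1 N NaOH and water, then diluted in melted agar to final levels stepping down from 128. Plates were inoculated with bacterial cfu and incubated at 35 C for 18–24 h. MIC is the lowest concentration giving 90% growth inhibition.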

In another series the test system is Proteus vulgaris. The experiment in a line: Antibacterial activity against Proteus vulgaris ATCC 29905 after 18 to 24 hrs by two-fold serial dilution method. The series is classed as functional. A digest of the protocol: as §1
Series [4] concerns Escherichia coli. The experiment in a line: Antibacterial activity against extended-spectrum beta-lactamase harboring Escherichia coli ATCC 35218 after 18 to 24 hrs by two-fold serial dilution method. In kind it is functional. The gist of the method: as §2
The next series deals with Serratia marcescens. The experiment in a line: Antibacterial activity against Serratia marcescens ATCC 21074 after 18 to 24 hrs by two-fold serial dilution method. The series is classed as functional. The gist of the method:
as §1

For another series, the system named is Klebsiella aerogenes. The experiment in a line: Antibacterial activity against Enterobacter aerogenes ATCC 13048 after 18 to 24 hrs by two-fold serial dilution method. The series is classed as functional. A digest of the protocol: as §1
Series [5] has as its system Enterococcus faecalis. The experiment in a line: Antibacterial activity against Enterococcus faecalis ATCC 51299 after 18 to 24 hrs by two-fold serial dilution method. In kind it is functional. A digest of the protocol: as §1
Series [6] relates to Klebsiella pneumoniae. The experiment in a line: Antibacterial activity against extended-spectrum beta-lactamase harboring Klebsiella pneumoniae ATCC 700603 after 18 to 24 hrs by two-fold serial dilution method. In kind it is functional. A digest of the protocol:
as §2

The test system of a further series is Enterobacter cloacae. The experiment in a line: Antibacterial activity against Enterobacter cloacae ATCC 43560 after 18 to 24 hrs by two-fold serial dilution method. In kind it is functional.
The test system of series [7] is Enterococcus faecium. The experiment in a line: Antibacterial activity against Enterococcus faecium 13-7 after 18 to 24 hrs by two-fold serial dilution method. In kind it is functional. The gist of the method: as §1
Another series concerns Pseudomonas aeruginosa. The experiment in a line: Antibacterial activity against Pseudomonas aeruginosa ATCC 27853 after 18 to 24 hrs by two-fold serial dilution method. The series is classed as functional. A digest of the protocol: as §1
Series [8] deals with Staphylococcus aureus. The experiment in a line: Antibacterial activity against methicillin-resistant Staphylococcus aureus ATCC 33591 after 18 to 24 hrs by two-fold serial dilution method. In kind it is functional. The gist of the method:
as §2

In series [9] the test system is Enterococcus faecium. The experiment in a line: Antibacterial activity against Enterococcus faecium ATCC 700221 after 18 to 24 hrs by two-fold serial dilution method. In kind it is functional. The gist of the method:
as §1

The next series relates to Morganella morganii. The experiment in a line: Antibacterial activity against Morganella morganii ATCC 25830 after 18 to 24 hrs by two-fold serial dilution method. The series is classed as functional. The gist of the method:
as §1

Series [10] relates to Staphylococcus epidermidis. The experiment in a line: Antibacterial activity against methicillin-sensitive Staphylococcus epidermidis ATCC 12228 after 18 to 24 hrs by two-fold serial dilution method. The series is classed as functional. The gist of the method: as §1
Series [11] deals with Stenotrophomonas maltophilia. The experiment in a line: Antibacterial activity against Stenotrophomonas maltophilia ATCC 13636 after 18 to 24 hrs by two-fold serial dilution method. The series is classed as functional. The gist of the method:
as §1

Series [12] has as its system Enterococcus faecalis. The experiment in a line: Antibacterial activity against Enterococcus faecalis ATCC 29212 after 18 to 24 hrs by two-fold serial dilution method. The series is classed as functional. A digest of the protocol:
as §1

Series [13] deals with Escherichia coli. The experiment in a line: Antibacterial activity against extended-spectrum beta-lactamase deficient Escherichia coli ATCC 25922 after 18 to 24 hrs by two-fold serial dilution method. In kind it is functional. A digest of the protocol: as §1
The nature of series [14]: Cytotoxicity against African green monkey Vero cells assessed as reduction in cell viability after 72 hrs by MTT assay. The series is classed as cell-based. Particulars: chlorocebus sabaeus. A digest of the protocol: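 VERO cells were kept in MEM with Earle's salts and 10% FBS at 37 °C, 5% CO2. They were seeded in 96-well plates and allowed to recover for 24 h. Cells were then exposed to compounds in DMSO over a series from 1000 down to 4 for 72 h. Viability was read by MTT, and CC50 was calculated by Bliss analysis.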

Series [15] has as its system Mycobacterium tuberculosis. The experiment in a line: Antimycobacterial activity against Mycobacterium tuberculosis H37Rv after 7 days. The series is classed as functional. Particulars: 168 h. The gist of the method: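 Rapid direct susceptibility test in 48-well plates. Two-fold dilutions of compound from DMSO stocks were mixed with an equal volume of bacterial suspension. Medium-only wells served as growth controls and water-only wells as no-growth controls. Plates were sealed and held at 37 C in a humid box, and controls were checked at 3 days. MIC (90% growth inhibition) was read visually by high-magnification observation of the cells and re-read at 7 days.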

Another series relates to Citrobacter freundii. The experiment in a line: Antibacterial activity against extended-spectrum beta-lactamase harboring Citrobacter freundii ATCC 43864 after 18 to 24 hrs by two-fold serial dilution method. In kind it is functional. The gist of the method:
as §2

The next series relates to Providencia rettgeri. The experiment in a line: Antibacterial activity against Providencia rettgeri ATCC 31052 after 18 to 24 hrs by two-fold serial dilution method. The series is classed as functional. The gist of the method: as §1
Series [16] deals with Staphylococcus epidermidis. The experiment in a line: Antibacterial activity against methicillin-resistant Staphylococcus epidermidis 13-3 after 18 to 24 hrs by two-fold serial dilution method. The series is classed as functional. The gist of the method:
as §2

In brackets after ≈: the same amount, converted by molar mass.

For the compound `O=C1C(=O)N(CCCOC(=O)c2cn(C3CC3)c3cc(N4CCN(CCCN5C(=O)C(=O)c6ccccc65)CC4)c(F)cc3c2=O)c2ccccc21`, the MIC90 is 64 µg/mL (≈ 90.7 µM) with Klebsiella pneumoniae [1]; 64 µg/mL (≈ 90.7 µM) in the series with Proteus mirabilis; 128 µg/mL (≈ 181 µM) in series [2]; 128 µg/mL (≈ 181 µM) with Staphylococcus aureus [3]; 64 µg/mL (≈ 90.7 µM) with Proteus vulgaris; 16 µg/mL (≈ 22.7 µM) in the series with Escherichia coli [4]. For the same compound, the MIC90 is 32 µg/mL (≈ 45.3 µM) in the series on Serratia marcescens; 64 µg/mL (≈ 90.7 µM) with Klebsiella aerogenes; greater than 128 µg/mL against Enterococcus faecalis [5]; 64 µg/mL (≈ 90.7 µM) with Klebsiella pneumoniae [6]; 128 µg/mL (≈ 181 µM) in the series with Enterobacter cloacae; greater than 128 µg/mL against Enterococcus faecium [7]. Besides, the MIC90 is greater than 128 µg/mL in the series with Pseudomonas aeruginosa; greater than 128 µg/mL with Staphylococcus aureus [8]; greater than 128 µg/mL against Enterococcus faecium [9]; 64 µg/mL (≈ 90.7 µM) against Morganella morganii; 64 µg/mL (≈ 90.7 µM) in [10]; greater than 128 µg/mL in series [11]. Further, the MIC90 is 64 µg/mL (≈ 90.7 µM) with Enterococcus faecalis [12]; 4 µg/mL (≈ 5.67 µM) with Escherichia coli [13]; 12.5 µg/mL (≈ 17.7 µM) in series [15]; 64 µg/mL (≈ 90.7 µM) in the series on Citrobacter freundii; 128 µg/mL (≈ 181 µM) with Providencia rettgeri; greater than 128 µg/mL in series [16]. Moreover, the CC50 at 72 h in series [14] is 32 µg/mL (≈ 45.3 µM).

For `NNC(=O)c1ccncc1` [ISONIAZID], in series [15], the MIC90 was 0.05 µg/mL (≈ 0.365 µM).

`C[C@H]1COc2c(N3CCN(C)CC3)c(F)cc3c(=O)c(C(=O)O)cn1c23.C[C@H]1COc2c(N3CCN(C)CC3)c(F)cc3c(=O)c(C(=O)O)cn1c23.O` [LEVOFLOXACIN]: the MIC90 is no more than 0.03 µg/mL in the series with Klebsiella pneumoniae [1]; no more than 0.03 µg/mL in the series with Proteus mirabilis; 0.125 µg/mL in [2]; 0.125 µg/mL against Staphylococcus aureus [3]; no more than 0.03 µg/mL in the series on Proteus vulgaris; no more than 0.03 µg/mL in the series with Escherichia coli [4]. In addition, the MIC90 against Serratia marcescens is 0.125 µg/mL; in the series on Klebsiella aerogenes, 0.06 µg/mL; against Enterococcus faecalis [5], 1 µg/mL; in the series on Klebsiella pneumoniae [6], 0.5 µg/mL; with Enterobacter cloacae it was no more than 0.03 µg/mL; against Enterococcus faecium [7], 64 µg/mL. For the same compound, the MIC90 against Pseudomonas aeruginosa was 2 µg/mL; against Staphylococcus aureus [8], 0.125 µg/mL; with Enterococcus faecium [9], 16 µg/mL; in the series on Morganella morganii, no more than 0.03 µg/mL; in series [10], 0.125 µg/mL; in [11] it was 1 µg/mL. Besides, the MIC90 with Enterococcus faecalis [12] was 1 µg/mL; against Escherichia coli [13], no more than 0.03 µg/mL; against Citrobacter freundii, no more than 0.03 µg/mL; against Providencia rettgeri, no more than 0.03 µg/mL; in [16], 4 µg/mL.

`CO[C@H]1/C=C/O[C@@]2(C)Oc3c(C)c(O)c4c(O)c(c(/C=N/N5CCN(C)CC5)c(O)c4c3C2=O)NC(=O)/C(C)=C\C=C\[C@H](C)[C@H](O)[C@@H](C)[C@@H](O)[C@@H](C)[C@H](OC(C)=O)[C@@H]1C` [RIFAMPIN]: the MIC90 in series [15] stood at 0.39 µg/mL (≈ 0.474 µM).

The record behind these values is ChEMBL document CHEMBL4270565, “Design, synthesis and antimicrobial evaluation of propylene-tethered ciprofloxacin-isatin hybrids” (Eur J Med Chem, 2018).
